Source: ChEMBL document CHEMBL3627702, “Navigating CYP1A Induction and Arylhydrocarbon Receptor Agonism in Drug Discovery. A Case History with S1P1 Agonists” (J Med Chem, 2015)

Assays:
[1] = Lipophilicity, log D of the compound at pH 7.4; type: physicochemical; details: buffer
CYP1A1 [2] = assay: Induction of CYP1A1 mRNA expression in Sprague-Dawley rat hepatic microsomes at 30 mg/kg, po QD for 4 days relative to control; type: ADME, organism-based, Liver; details: read-out: FC
Summary of the method: (§1)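 Male CD rats (226–325 g, n = 3) were dosed by oral gavage once daily for 4 days as a 1% w/v aqueous methylcellulose suspension (3–6 mg/mL, 5 mL/kg). At the end of the study, a left lateral liver lobe section was placed in RNALater and homogenised in TRIzol. RNA was purified, DNase-treated and converted to cDNA, and Cyp1a1 was read on low-density TaqMan arrays.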

[3] = Dissociation constant, pKa of the compound; type: physicochemical
CYP1A2 [4] = assay: Induction of CYP1A2 mRNA expression in Sprague-Dawley rat hepatic microsomes at 30 mg/kg, po QD for 4 days relative to control; type: ADME, organism-based, Liver; details: read-out: FC
[5] = Cmax in Sprague-Dawley rat at 30 mg/kg, po QD measured on day 1; type: ADME, organism-based; parameters: dose 30 mg/kg, route oral; details: in vivo
Summary of the method: (§2)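 Male CD rats (226−325 g), n = 3, given the compound once daily by oral gavage for 4 days. Vehicle was 1% (w/v) methylcellulose aq suspension at 3−6 mg/mL, dosed at 5 mL/kg (target 15−30 mg/kg). Tail vein blood was taken on days 1 and 4 up to 24 h postdose. Blood was diluted 1:1 with water, extracted by acetonitrile protein precipitation and analysed by LC−MS/MS against calibration standards in diluted blood.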

[6] = Cmax in Sprague-Dawley rat at 30 mg/kg, po QD measured on day 4; type: ADME, organism-based; parameters: dose 30 mg/kg, route oral; details: in vivo; summary of the method: as §2
[7] = AUC in Sprague-Dawley rat at 30 mg/kg, po QD measured on day 1; type: ADME, organism-based; details: in vivo; summary of the method: as §2
[8] = AUC in Sprague-Dawley rat at 30 mg/kg, po QD measured on day 4; type: ADME, organism-based; details: in vivo; summary of the method: as §2
Rattus norvegicus [9] = assay: Dose normalized AUC in Sprague-Dawley rat at 30 mg/kg, po QD measured on day 1; type: ADME, organism-based; details: in vivo; summary of the method: as §2
Rattus norvegicus [10] = assay: Dose normalized AUC in Sprague-Dawley rat at 30 mg/kg, po QD measured on day 4; type: ADME, organism-based; details: in vivo; summary of the method: as §2
CYP1A2 [11] = molecular target: T1, CYP1A2 (Homo sapiens, UniProt P05177); assay: Induction of CYP1A2-mediated 7-ethoxyresorufin O-deethylase activity in human hepatocytes at 5 uM after 10 mins by fluorescence assay relative to control; type: ADME, cell-based, Hepatocyte; details: probe 7-ethoxyresorufin, read-out: FC
T1 sequence (P05177 whole entry): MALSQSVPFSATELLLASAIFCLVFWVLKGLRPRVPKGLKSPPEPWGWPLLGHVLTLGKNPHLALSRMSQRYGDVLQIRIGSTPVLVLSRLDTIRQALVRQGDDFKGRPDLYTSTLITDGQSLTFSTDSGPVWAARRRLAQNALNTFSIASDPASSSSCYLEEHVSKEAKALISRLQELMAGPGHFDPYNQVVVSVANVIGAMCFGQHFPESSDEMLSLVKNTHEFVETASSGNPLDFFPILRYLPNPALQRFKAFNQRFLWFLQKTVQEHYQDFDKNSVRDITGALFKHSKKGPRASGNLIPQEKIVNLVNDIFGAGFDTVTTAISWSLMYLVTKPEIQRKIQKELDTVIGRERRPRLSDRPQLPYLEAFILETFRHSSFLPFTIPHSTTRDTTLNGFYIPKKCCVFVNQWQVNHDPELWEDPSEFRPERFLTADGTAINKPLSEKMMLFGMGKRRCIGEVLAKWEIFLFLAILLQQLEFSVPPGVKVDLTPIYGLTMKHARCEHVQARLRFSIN
Summary of the method: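 Human hepatocytes were treated for 48 h (re-dosed at 24 h), washed, then incubated with 0.5 μM ethoxyresorufin in serum-free medium for 10 min at 37 °C. Resorufin fluorescence read at Ex 530/Em 590 nm. Rate in fluorescence units/min expressed as fold over solvent control.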

CYP1A2 [12] = assay: Induction of CYP1A2 mRNA expression in human hepatocytes at 10 uM relative to control; type: ADME, cell-based, Hepatocyte; details: read-out: FC
CYP1A2 [13] = assay: Induction of CYP1A2 mRNA expression in rat hepatic microsomes at 30 mg/kg, po QD for 7 days relative to control; type: ADME, organism-based, Liver; details: read-out: FC
Summary of the method: (§3)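 Male rats dosed orally once daily for 7 days. Hepatic mRNA measured by Taqman and expressed as fold induction versus control animals.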

CYP1A1 [14] = assay: Induction of CYP1A1 mRNA expression in rat hepatic microsomes at 30 mg/kg, po QD for 7 days relative to control; type: ADME, organism-based, Liver; details: read-out: FC; summary of the method: as §3
CYP1A2 [15] = assay: Induction of CYP1A2 mRNA expression in rat hepatocytes at 10 uM by Taqman analysis relative to control; type: ADME, cell-based, Hepatocyte; details: read-out: FC
CYP1A1 [16] = assay: Induction of CYP1A1 mRNA expression in rat hepatocytes at 10 uM by Taqman analysis relative to control; type: ADME, cell-based, Hepatocyte; details: read-out: FC
CYP1A1 [17] = assay: Induction of CYP1A1 mRNA expression in Sprague-Dawley rat hepatic microsomes at 15 mg/kg, po QD for 4 days relative to control; type: ADME, organism-based, Liver; details: read-out: FC; summary of the method: as §1
CYP1A2 [18] = assay: Induction of CYP1A2 mRNA expression in Sprague-Dawley rat hepatic microsomes at 15 mg/kg, po QD for 4 days relative to control; type: ADME, organism-based, Liver; details: read-out: FC
[19] = Cmax in Sprague-Dawley rat at 15 mg/kg, po QD measured on day 1; type: ADME, organism-based; parameters: dose 15 mg/kg, route oral; details: in vivo; summary of the method: as §2
[20] = Cmax in Sprague-Dawley rat at 15 mg/kg, po QD measured on day 4; type: ADME, organism-based; parameters: dose 15 mg/kg, route oral; details: in vivo; summary of the method: as §2
[21] = AUC in Sprague-Dawley rat at 15 mg/kg, po QD measured on day 1; type: ADME, organism-based; details: in vivo; summary of the method: as §2
[22] = AUC in Sprague-Dawley rat at 15 mg/kg, po QD measured on day 4; type: ADME, organism-based; details: in vivo; summary of the method: as §2
Rattus norvegicus [23] = assay: Dose normalized AUC in Sprague-Dawley rat at 15 mg/kg, po QD measured on day 1; type: ADME, organism-based; details: in vivo; summary of the method: as §2
Rattus norvegicus [24] = assay: Dose normalized AUC in Sprague-Dawley rat at 15 mg/kg, po QD measured on day 4; type: ADME, organism-based; details: in vivo; summary of the method: as §2
CYP1A1 [25] = assay: Induction of CYP1A1 mRNA expression in Sprague-Dawley rat hepatic microsomes at 25 mg/kg, po QD for 4 days relative to control; type: ADME, organism-based, Liver; details: read-out: FC; summary of the method: as §1
CYP1A2 [26] = assay: Induction of CYP1A2 mRNA expression in Sprague-Dawley rat hepatic microsomes at 25 mg/kg, po QD for 4 days relative to control; type: ADME, organism-based, Liver; details: read-out: FC
[27] = Cmax in Sprague-Dawley rat at 25 mg/kg, po QD measured on day 1; type: ADME, organism-based; parameters: dose 25 mg/kg, route oral; details: in vivo; summary of the method: as §2
[28] = Cmax in Sprague-Dawley rat at 25 mg/kg, po QD measured on day 4; type: ADME, organism-based; parameters: dose 25 mg/kg, route oral; details: in vivo; summary of the method: as §2
[29] = AUC in Sprague-Dawley rat at 25 mg/kg, po QD measured on day 1; type: ADME, organism-based; details: in vivo; summary of the method: as §2
[30] = AUC in Sprague-Dawley rat at 25 mg/kg, po QD measured on day 4; type: ADME, organism-based; details: in vivo; summary of the method: as §2
Rattus norvegicus [31] = assay: Dose normalized AUC in Sprague-Dawley rat at 25 mg/kg, po QD measured on day 1; type: ADME, organism-based; details: in vivo; summary of the method: as §2
Rattus norvegicus [32] = assay: Dose normalized AUC in Sprague-Dawley rat at 25 mg/kg, po QD measured on day 4; type: ADME, organism-based; details: in vivo; summary of the method: as §2

Compound	logD [1]	fold induction at 96 h (CYP1A1 [2])	pKa [3]	fold induction at 96 h (CYP1A2 [4])	Cmax [5] [µg/mL]	Cmax [6] [µg/mL]	AUC [7] [µg·h/mL]	AUC [8] [µg·h/mL]	AUC/dose (Rattus norvegicus [9]) [kg·min/L]	AUC/dose (Rattus norvegicus [10]) [kg·min/L]	fold induction at 96 h (CYP1A1 [17])	fold induction at 96 h (CYP1A2 [18])	Cmax [19] [µg/mL]	Cmax [20] [µg/mL]	AUC [21] [µg·h/mL]	AUC [22] [µg·h/mL]	AUC/dose (Rattus norvegicus [23]) [kg·min/L]	AUC/dose (Rattus norvegicus [24]) [kg·min/L]	also measured
Cc1c(-c2noc(-c3ccc(OC(C)C)c(C#N)c3)n2)ccc2c1CCN(C[C@H](O)CO)C2	2.7	64	7.7	10	0.77	0.5	4.44	3.6	9	9									
Cc1c(-c2noc(-c3ccc(OC(C)C)c(C#N)c3)n2)ccc2c1CCN(CCC(=O)O)C2																			fold induction at 10 min, 5 µM (CYP1A2 [11]): 1.1; fold induction at 10 µM (CYP1A2 [12]): 0.2; fold induction at 168 h (CYP1A2 [13]): 1; fold induction at 168 h (CYP1A1 [14]): 3; fold induction at 10 µM (CYP1A2 [15]): < 1; fold induction at 10 µM (CYP1A1 [16]): < 1
CC(C)Oc1ccc(-c2nc(-c3cccc4c3CCN(C(CO)CO)C4)no2)cc1C#N	2.58		7.3								1.6	2	0.9	0.94	12.1	13.9	48	56	
Cc1c(-c2noc(-c3ccc(OC(C)C)c(C#N)c3)n2)ccc2c1CCN(C[C@H](O)CO)CC2	2.36		8.4																fold induction at 96 h (CYP1A1 [25]): 215; fold induction at 96 h (CYP1A2 [26]): 2.2; Cmax [27]: 0.73 µg/mL; Cmax [28]: 0.87 µg/mL; AUC [29]: 13.2 µg·h/mL; AUC [30]: 15.6 µg·h/mL; AUC/dose (Rattus norvegicus [31]): 31 kg·min/L; AUC/dose (Rattus norvegicus [32]): 38 kg·min/L
Cc1c(-c2noc(-c3ccc(OC(C)C)c(C#N)c3)n2)ccc2c1CCN(C(CO)CO)C2	2.76	1.4		1.5	0.44	0.79	4.42	7.64	9	16									
Cc1c(-c2noc(-c3ccc(OC(C)C)c(C#N)c3)n2)ccc2c1CCN(C(CO)CO)CC2	2.64		8.2								275	1.9	0.55	0.67	9.1	11.5	36	46	
